Reference: ChEMBL document CHEMBL2086328, “¹⁸F-labeled 2-phenylquinoxaline derivatives as potential positron emission tomography probes for in vivo imaging of β-amyloid plaques” (Eur J Med Chem, 2012)
Values belong to the compound of their own block, whether it stands above or below them. Calls of active or inactive are those of the source. The rule behind the calls is not given here.

Legend:
[1] = Displacement of [125I]IMPY from amyloid beta (1 to 42) after 2 hrs by gamma counting
How it was run: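 Competition binding against [125I]IMPY (radiochemical purity >95%) on Aβ1-42 aggregates with 1% BSA solution; inhibitor 10^-4–10^-9.5 M; 37 °C, 2 h. Free and bound separated by vacuum filtration on GF/B filters, three PBS washes (0.02 M, pH 7.4, room temperature); filters gamma-counted. Three repeats; IC50 fitted, Ki from Cheng–Prusoff.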

[2] = biological target: Amyloid-beta precursor protein (Homo sapiens) (UniProt P05067); experiment: Binding affinity to beta-amyloid in normal human brain at 1.85 MBq/[…] after 1 hr by thioflavin-S based autoradiography; settings: 1.85 M, tested as the 18F-labelled form
Amyloid-beta precursor protein (Homo sapiens), sequence (P05067 whole entry): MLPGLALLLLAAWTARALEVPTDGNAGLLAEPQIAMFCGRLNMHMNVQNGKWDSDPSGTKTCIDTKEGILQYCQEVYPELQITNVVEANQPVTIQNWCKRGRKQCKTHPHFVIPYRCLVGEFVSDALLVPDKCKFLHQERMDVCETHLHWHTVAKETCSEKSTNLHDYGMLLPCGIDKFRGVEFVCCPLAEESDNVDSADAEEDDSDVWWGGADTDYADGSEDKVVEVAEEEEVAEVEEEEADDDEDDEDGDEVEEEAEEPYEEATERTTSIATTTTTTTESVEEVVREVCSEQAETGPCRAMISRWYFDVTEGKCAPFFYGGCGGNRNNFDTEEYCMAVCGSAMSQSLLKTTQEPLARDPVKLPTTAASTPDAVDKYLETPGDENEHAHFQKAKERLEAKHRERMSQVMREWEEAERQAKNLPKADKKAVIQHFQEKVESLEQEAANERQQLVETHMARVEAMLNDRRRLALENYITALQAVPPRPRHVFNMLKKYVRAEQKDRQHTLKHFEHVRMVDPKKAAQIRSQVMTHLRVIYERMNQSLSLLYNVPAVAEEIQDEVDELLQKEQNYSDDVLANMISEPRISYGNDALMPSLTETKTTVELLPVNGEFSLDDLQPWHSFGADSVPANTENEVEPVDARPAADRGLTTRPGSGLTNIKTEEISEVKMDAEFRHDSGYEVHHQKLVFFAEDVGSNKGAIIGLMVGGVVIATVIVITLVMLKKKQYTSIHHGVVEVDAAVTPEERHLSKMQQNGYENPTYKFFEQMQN
How it was run: (§1)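 Paraffin human temporal-lobe sections (5 µm; AD case or control) deparaffinized through xylene and graded ethanol, then PBS (0.2 M, pH 7.4) for 30 min. Incubated with 18F tracer (1.85 MBq/200 µL), 1 h, room temperature; washed in 40% EtOH, rinsed in water; phosphor plate exposure 2 h.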

[3] = biological target: Amyloid-beta precursor protein (Homo sapiens) (UniProt P05067); experiment: Binding affinity to beta-amyloid in Alzheimer's disease patient brain at 1.85 MBq/[…] after 1 hr by thioflavin-S based autoradiography; settings: 1.85 M, tested as the 18F-labelled form; how it was run: as §1
Mus musculus = organism: Mus musculus; experiment: Binding affinity to beta-amyloid in APPswe/PSEN1 transgenic C57BL6 mouse model brain at 1.85 MBq/[…] after 1 hr by thioflavin-S based autoradiography; settings: 1.85 M, tested as the 18F-labelled form
How it was run: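 Transgenic mouse brain sections deparaffinized, then incubated with 18F tracer (1.85 MBq/200 µL) for 1 h at room temperature. Washed in 40% EtOH, phosphor-imaged after 2 h exposure. Same sections then stained with 0.125% thioflavin-S in 10% EtOH for 3 min and imaged by fluorescence (excitation 405 nm, long-pass 505 nm).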

Heart [4] = experiment: Biodistribution in ICR mouse heart at 370 kBq, iv after 2 mins by gamma counting; format: ADME, organism-based; settings: in vivo
How it was run: (§2)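 Male ICR mice (five weeks, 20–22 g), tail-vein injection of 18F tracer in 0.1 mL saline with 10% EtOH. Killed by decapitation at set times, n = 5 per time point. Organs removed, weighed and gamma-counted; %ID/g wet tissue from comparison with diluted aliquots of injected dose; mean ± SD.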

Blood [5] = experiment: Biodistribution in ICR mouse blood at 370 kBq, iv after 2 mins by gamma counting; format: ADME, organism-based; settings: in vivo; how it was run: as §2
Heart [6] = experiment: Biodistribution in ICR mouse heart at 370 kBq, iv after 30 mins by gamma counting; format: ADME, organism-based; settings: in vivo, 0.5 h; how it was run: as §2
Lung [7] = experiment: Biodistribution in ICR mouse lung at 370 kBq, iv after 10 mins by gamma counting; format: ADME, organism-based; settings: in vivo; how it was run: as §2
Heart [8] = experiment: Biodistribution in ICR mouse heart at 370 kBq, iv after 10 mins by gamma counting; format: ADME, organism-based; settings: in vivo; how it was run: as §2
Stomach [9] = experiment: Biodistribution in ICR mouse stomach at 370 kBq, iv after 30 mins by gamma counting; format: ADME, organism-based; settings: in vivo, 0.5 h; how it was run: as §2
Bone [10] = experiment: Biodistribution in ICR mouse bone at 370 kBq, iv after 2 mins by gamma counting; format: ADME, organism-based, Bone element; settings: in vivo; how it was run: as §2
Lung [11] = experiment: Biodistribution in ICR mouse lung at 370 kBq, iv after 2 mins by gamma counting; format: ADME, organism-based; settings: in vivo; how it was run: as §2
Intestine [12] = experiment: Biodistribution in ICR mouse intestine at 370 kBq, iv after 10 mins by gamma counting; format: ADME, organism-based; settings: in vivo; how it was run: as §2
[13] = Lipophilicity, log D of the compound; format: physicochemical; settings: octanol/water
How it was run: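 18F tracer (740 kBq) in 3 g n-octanol plus 3 g PBS (0.05 M, pH 7.4). Vortexed 3 min at room temperature, centrifuged 5 min at 3000 rpm; weighed samples from octanol and buffer layers counted.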

Brain [14] = experiment: Ratio of drug level in ICR mouse brain after 2 mins to ICR mouse brain after 60 mins at 370 kBq, iv; format: ADME, organism-based; settings: in vivo
How it was run: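 Same intravenous study in ICR mice (370 kBq 18F tracer in saline/10% EtOH, n = 5 per time point). Ratio is brain %ID/g at 2 min divided by brain %ID/g at 60 min post-injection.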

Brain [15] = experiment: Biodistribution in ICR mouse brain at 370 kBq, iv after 10 mins by gamma counting; format: ADME, organism-based; settings: in vivo; how it was run: as §2
Intestine [16] = experiment: Biodistribution in ICR mouse intestine at 370 kBq, iv after 30 mins by gamma counting; format: ADME, organism-based; settings: in vivo, 0.5 h; how it was run: as §2
Intestine [17] = experiment: Biodistribution in ICR mouse intestine at 370 kBq, iv after 2 mins by gamma counting; format: ADME, organism-based; settings: in vivo; how it was run: as §2
Kidney [18] = experiment: Biodistribution in ICR mouse kidney at 370 kBq, iv after 30 mins by gamma counting; format: ADME, organism-based; settings: in vivo, 0.5 h; how it was run: as §2
Spleen [19] = experiment: Biodistribution in ICR mouse spleen at 370 kBq, iv after 60 mins by gamma counting; format: ADME, organism-based; settings: in vivo, 1 h; how it was run: as §2
Liver [20] = experiment: Biodistribution in ICR mouse liver at 370 kBq, iv after 10 mins by gamma counting; format: ADME, organism-based; settings: in vivo; how it was run: as §2
Liver [21] = experiment: Biodistribution in ICR mouse liver at 370 kBq, iv after 30 mins by gamma counting; format: ADME, organism-based; settings: in vivo, 0.5 h; how it was run: as §2
Spleen [22] = experiment: Biodistribution in ICR mouse spleen at 370 kBq, iv after 10 mins by gamma counting; format: ADME, organism-based; settings: in vivo; how it was run: as §2
Spleen [23] = experiment: Biodistribution in ICR mouse spleen at 370 kBq, iv after 30 mins by gamma counting; format: ADME, organism-based; settings: in vivo, 0.5 h; how it was run: as §2
Kidney [24] = experiment: Biodistribution in ICR mouse kidney at 370 kBq, iv after 60 mins by gamma counting; format: ADME, organism-based; settings: in vivo, 1 h; how it was run: as §2
Lung [25] = experiment: Biodistribution in ICR mouse lung at 370 kBq, iv after 60 mins by gamma counting; format: ADME, organism-based; settings: in vivo, 1 h; how it was run: as §2
Blood [26] = experiment: Biodistribution in ICR mouse blood at 370 kBq, iv after 60 mins by gamma counting; format: ADME, organism-based; settings: in vivo, 1 h; how it was run: as §2
Intestine [27] = experiment: Biodistribution in ICR mouse intestine at 370 kBq, iv after 60 mins by gamma counting; format: ADME, organism-based; settings: in vivo, 1 h; how it was run: as §2
Brain [28] = experiment: Biodistribution in ICR mouse brain at 370 kBq, iv after 30 mins by gamma counting; format: ADME, organism-based; settings: in vivo, 0.5 h; how it was run: as §2
Blood [29] = experiment: Biodistribution in ICR mouse blood at 370 kBq, iv after 30 mins by gamma counting; format: ADME, organism-based; settings: in vivo, 0.5 h; how it was run: as §2
Bone [30] = experiment: Biodistribution in ICR mouse bone at 370 kBq, iv after 60 mins by gamma counting; format: ADME, organism-based, Bone element; settings: in vivo, 1 h; how it was run: as §2
Stomach [31] = experiment: Biodistribution in ICR mouse stomach at 370 kBq, iv after 60 mins by gamma counting; format: ADME, organism-based; settings: in vivo, 1 h; how it was run: as §2
Kidney [32] = experiment: Biodistribution in ICR mouse kidney at 370 kBq, iv after 2 mins by gamma counting; format: ADME, organism-based; settings: in vivo; how it was run: as §2
Liver [33] = experiment: Biodistribution in ICR mouse liver at 370 kBq, iv after 2 mins by gamma counting; format: ADME, organism-based; settings: in vivo; how it was run: as §2
Brain [34] = experiment: Biodistribution in ICR mouse brain at 370 kBq, iv after 60 mins by gamma counting; format: ADME, organism-based; settings: in vivo, 1 h; how it was run: as §2
Kidney [35] = experiment: Biodistribution in ICR mouse kidney at 370 kBq, iv after 10 mins by gamma counting; format: ADME, organism-based; settings: in vivo; how it was run: as §2
Stomach [36] = experiment: Biodistribution in ICR mouse stomach at 370 kBq, iv after 2 mins by gamma counting; format: ADME, organism-based; settings: in vivo; how it was run: as §2
Liver [37] = experiment: Biodistribution in ICR mouse liver at 370 kBq, iv after 60 mins by gamma counting; format: ADME, organism-based; settings: in vivo, 1 h; how it was run: as §2
Heart [38] = experiment: Biodistribution in ICR mouse heart at 370 kBq, iv after 60 mins by gamma counting; format: ADME, organism-based; settings: in vivo, 1 h; how it was run: as §2
Stomach [39] = experiment: Biodistribution in ICR mouse stomach at 370 kBq, iv after 10 mins by gamma counting; format: ADME, organism-based; settings: in vivo; how it was run: as §2
Bone [40] = experiment: Biodistribution in ICR mouse bone at 370 kBq, iv after 10 mins by gamma counting; format: ADME, organism-based, Bone element; settings: in vivo; how it was run: as §2
Spleen [41] = experiment: Biodistribution in ICR mouse spleen at 370 kBq, iv after 2 mins by gamma counting; format: ADME, organism-based; settings: in vivo; how it was run: as §2
Bone [42] = experiment: Biodistribution in ICR mouse bone at 370 kBq, iv after 30 mins by gamma counting; format: ADME, organism-based, Bone element; settings: in vivo, 0.5 h; how it was run: as §2
Brain [43] = experiment: Biodistribution in ICR mouse brain at 370 kBq, iv after 2 mins by gamma counting; format: ADME, organism-based; settings: in vivo; how it was run: as §2
Blood [44] = experiment: Biodistribution in ICR mouse blood at 370 kBq, iv after 10 mins by gamma counting; format: ADME, organism-based; settings: in vivo; how it was run: as §2
Lung [45] = experiment: Biodistribution in ICR mouse lung at 370 kBq, iv after 30 mins by gamma counting; format: ADME, organism-based; settings: in vivo, 0.5 h; how it was run: as §2

Ki [1]: 5.3 nM
Activity [2]: inactive
Activity [3]: Active
Activity (Mus musculus): Active
Structure (SMILES): CNc1ccc2nc(-c3ccc(OCCOCCOCCF)cc3)cnc2c1

Drug uptake (Heart [4]): 3.21 % ID/g
Drug uptake (Blood [5]): 5.51 % ID/g
Drug uptake (Heart [6]): 1.19 % ID/g
Drug uptake (Lung [7]): 2.4 % ID/g
Drug uptake (Heart [8]): 1.76 % ID/g
Drug uptake (Stomach [9]): 3.21 %ID
Drug uptake (Bone [10]): 1.49 % ID/g
Drug uptake (Lung [11]): 4.07 % ID/g
Drug uptake (Intestine [12]): 12.26 %ID
logD [13]: 2.79
Ratio (Brain [14]): 3.89
Drug uptake (Brain [15]): 1.44 % ID/g
Drug uptake (Intestine [16]): 32.83 %ID
Drug uptake (Intestine [17]): 6.06 %ID
Drug uptake (Kidney [18]): 3.27 % ID/g
Drug uptake (Spleen [19]): 0.94 % ID/g
Drug uptake (Liver [20]): 14.09 % ID/g
Drug uptake (Liver [21]): 7.9 % ID/g
Drug uptake (Spleen [22]): 1.65 % ID/g
Drug uptake (Spleen [23]): 1.21 % ID/g
Drug uptake (Kidney [24]): 1.65 % ID/g
Drug uptake (Lung [25]): 1.15 % ID/g
Drug uptake (Blood [26]): 1.54 % ID/g
Drug uptake (Intestine [27]): 39.02 %ID
Drug uptake (Brain [28]): 0.83 % ID/g
Drug uptake (Blood [29]): 2.38 % ID/g
Drug uptake (Bone [30]): 1.78 % ID/g
Drug uptake (Stomach [31]): 6.53 %ID
Drug uptake (Kidney [32]): 5.52 % ID/g
Drug uptake (Liver [33]): 14.18 % ID/g
Drug uptake (Brain [34]): 0.64 % ID/g
Drug uptake (Kidney [35]): 3.91 % ID/g
Drug uptake (Stomach [36]): 1.55 %ID
Drug uptake (Liver [37]): 4.89 % ID/g
Drug uptake (Heart [38]): 1.03 % ID/g
Drug uptake (Stomach [39]): 2.81 %ID
Drug uptake (Bone [40]): 1 % ID/g
Drug uptake (Spleen [41]): 2.07 % ID/g
Drug uptake (Bone [42]): 1.12 % ID/g
Drug uptake (Brain [43]): 2.49 % ID/g
Drug uptake (Blood [44]): 3.32 % ID/g
Drug uptake (Lung [45]): 1.76 % ID/g
Structure (SMILES): CNc1ccc2nc(-c3ccc(OCCOCCOCC[18F])cc3)cnc2c1
